Reference: paper PMC4415995 (Advances in Therapy, 2015)
Marks after values point to notes of the source that are not given here.

Tested on: Japanese patients with T2DM
Assay: Plasma glucose concentrations, 7-day once-daily dosing
Type: in vivo, human
In short: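 Plasma glucose was measured by a glucose dehydrogenase enzymatic UV method. Sampling was pre-breakfast/pre-dose and 0.5–24 h after breakfast on Day −1, after dosing on Days 1 and 7, and pre-breakfast on Days 11 and 14. Standardized ~600 kcal meals were given, with lunch and dinner at 4 and 12 h. AUC, Cmax and tmax were non-compartmental. MPG was the mean of the 0, 2, 4, 6, 12, 14 and 16 h values. LS mean difference vs placebo with 95% CI.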

CCOc1ccc(Cc2cc([C@@H]3S[C@H](CO)[C@@H](O)[C@H](O)[C@H]3O)c(OC)cc2C)cc1 [Luseogliflozin, (1S)-1,5-anhydro-1-[5-(4-ethoxybenzyl)-2-methoxy-4-methylphenyl]-1-thio-D-glucitol]
FPG (24 h after dose) (0.5 mg OD, Day 1): 156 ± 23 mg/dL | FPG (24 h after dose) LS mean difference vs placebo (95% CI) (0.5 mg OD, Day 1): −7.15 (−16.0, 1.71) mg/dL | MPG0–16h (0.5 mg OD, Day 1): 224 ± 38.8 mg/dL | MPG0–16h LS mean difference vs placebo (95% CI) (0.5 mg OD, Day 1): −6.39 (−16.6, 3.79) mg/dL | Plasma glucose AUC0–4h (after breakfast) (0.5 mg OD, Day 1): 946 ± 175 mg·h/dL | Plasma glucose AUC0–4h (after breakfast) LS mean difference vs placebo (95% CI) (0.5 mg OD, Day 1): 29.4 (−25.0, 83.8) mg h/dL | Plasma glucose AUC4–8h (after lunch) (0.5 mg OD, Day 1): 915 ± 207 mg·h/dL | Plasma glucose AUC4–8h (after lunch) LS mean difference vs placebo (95% CI) (0.5 mg OD, Day 1): −111 (−191, −31.1)* mg h/dL | Plasma glucose AUC12–16h (after dinner) (0.5 mg OD, Day 1): 989 ± 114 mg·h/dL | Plasma glucose AUC12–16h (after dinner) LS mean difference vs placebo (95% CI) (0.5 mg OD, Day 1): −16.3 (−69.6, 37.0) mg h/dL | Plasma glucose C max0–4h (after breakfast) (0.5 mg OD, Day 1): 278 ± 53.0 mg/dL | Plasma glucose C max4–8h (after lunch) (0.5 mg OD, Day 1): 259 ± 52.3 mg/dL | Plasma glucose C max4–8h (after lunch) LS mean difference vs placebo (95% CI) (0.5 mg OD, Day 1): −43.5 (−68.5, −18.5)* mg/dL | Plasma glucose C max12–16h (after dinner) (0.5 mg OD, Day 1): 286 ± 32.5 mg/dL | Plasma glucose C max12–16h (after dinner) LS mean difference vs placebo (95% CI) (0.5 mg OD, Day 1): −16.0 (−35.0, 3.05) mg/dL | FPG (24 h after dose) (0.5 mg OD, Day 7): 145 ± 18 mg/dL | FPG (24 h after dose) LS mean difference vs placebo (95% CI) (0.5 mg OD, Day 7): −18.4 (−31.1, −5.75)* mg/dL | MPG0–16h (0.5 mg OD, Day 7): 204 ± 35.3 mg/dL | MPG0–16h LS mean difference vs placebo (95% CI) (0.5 mg OD, Day 7): −25.0 (−42.2, −7.90)* mg/dL | Plasma glucose AUC0–4h (after breakfast) (0.5 mg OD, Day 7): 810 ± 156 mg·h/dL | Plasma glucose AUC0–4h (after breakfast) LS mean difference vs placebo (95% CI) (0.5 mg OD, Day 7): −108 (−186, −29.3)* mg h/dL | Plasma glucose AUC4–8h (after lunch) (0.5 mg OD, Day 7): 887 ± 209 mg·h/dL | Plasma glucose AUC4–8h (after lunch) LS mean difference vs placebo (95% CI) (0.5 mg OD, Day 7): −165 (−267, −64.2)* mg h/dL | Plasma glucose AUC12–16h (after dinner) (0.5 mg OD, Day 7): 924 ± 108 mg·h/dL | Plasma glucose AUC12–16h (after dinner) LS mean difference vs placebo (95% CI) (0.5 mg OD, Day 7): −44.7 (−122, 32.2) mg h/dL | Plasma glucose C max0–4h (after breakfast) (0.5 mg OD, Day 7): 243 ± 42.1 mg/dL | Plasma glucose C max4–8h (after lunch) (0.5 mg OD, Day 7): 256 ± 61.7 mg/dL | Plasma glucose C max4–8h (after lunch) LS mean difference vs placebo (95% CI) (0.5 mg OD, Day 7): −46.2 (−76.1, −16.3)* mg/dL | Plasma glucose C max12–16h (after dinner) (0.5 mg OD, Day 7): 274 ± 34.6 mg/dL | Plasma glucose C max12–16h (after dinner) LS mean difference vs placebo (95% CI) (0.5 mg OD, Day 7): −9.79 (−35.5, 15.9) mg/dL | FPG (24 h after dose) (1 mg OD, Day 1): 146 ± 25 mg/dL | FPG (24 h after dose) LS mean difference vs placebo (95% CI) (1 mg OD, Day 1): −7.90 (−16.6, 0.795) mg/dL | MPG0–16h (1 mg OD, Day 1): 188 ± 30.0 mg/dL | MPG0–16h LS mean difference vs placebo (95% CI) (1 mg OD, Day 1): −18.4 (−28.3, −8.55)* mg/dL | Plasma glucose AUC0–4h (after breakfast) (1 mg OD, Day 1): 812 ± 158 mg·h/dL | Plasma glucose AUC0–4h (after breakfast) LS mean difference vs placebo (95% CI) (1 mg OD, Day 1): −48.9 (−102, 4.37) mg h/dL | Plasma glucose AUC4–8h (after lunch) (1 mg OD, Day 1): 766 ± 131 mg·h/dL | Plasma glucose AUC4–8h (after lunch) LS mean difference vs placebo (95% CI) (1 mg OD, Day 1): −89.1 (−166, −11.9)* mg h/dL | Plasma glucose AUC12–16h (after dinner) (1 mg OD, Day 1): 851 ± 117 mg·h/dL | Plasma glucose AUC12–16h (after dinner) LS mean difference vs placebo (95% CI) (1 mg OD, Day 1): −91.4 (−142, −40.8)* mg h/dL | Plasma glucose C max0–4h (after breakfast) (1 mg OD, Day 1): 255 ± 44.1 mg/dL | Plasma glucose C max4–8h (after lunch) (1 mg OD, Day 1): 223 ± 33.7 mg/dL | Plasma glucose C max4–8h (after lunch) LS mean difference vs placebo (95% CI) (1 mg OD, Day 1): −30.5 (−54.1, −7.02)* mg/dL | Plasma glucose C max12–16h (after dinner) (1 mg OD, Day 1): 255 ± 37.3 mg/dL | Plasma glucose C max12–16h (after dinner) LS mean difference vs placebo (95% CI) (1 mg OD, Day 1): −31.3 (−49.4, −13.3)* mg/dL | FPG (24 h after dose) (1 mg OD, Day 7): 139 ± 14 mg/dL | FPG (24 h after dose) LS mean difference vs placebo (95% CI) (1 mg OD, Day 7): −18.1 (−30.5, −5.62)* mg/dL | MPG0–16h (1 mg OD, Day 7): 184 ± 24.0 mg/dL | MPG0–16h LS mean difference vs placebo (95% CI) (1 mg OD, Day 7): −27.5 (−44.1, −10.8)* mg/dL | Plasma glucose AUC0–4h (after breakfast) (1 mg OD, Day 7): 780 ± 116 mg·h/dL | Plasma glucose AUC0–4h (after breakfast) LS mean difference vs placebo (95% CI) (1 mg OD, Day 7): −96.7 (−173, −20.0)* mg h/dL | Plasma glucose AUC4–8h (after lunch) (1 mg OD, Day 7): 787 ± 126 mg·h/dL | Plasma glucose AUC4–8h (after lunch) LS mean difference vs placebo (95% CI) (1 mg OD, Day 7): −138 (−236, −40.8)* mg h/dL | Plasma glucose AUC12–16h (after dinner) (1 mg OD, Day 7): 824 ± 125 mg·h/dL | Plasma glucose AUC12–16h (after dinner) LS mean difference vs placebo (95% CI) (1 mg OD, Day 7): −96.2 (−169, −23.2)* mg h/dL | Plasma glucose C max0–4h (after breakfast) (1 mg OD, Day 7): 240 ± 31.3 mg/dL | Plasma glucose C max4–8h (after lunch) (1 mg OD, Day 7): 229 ± 33.7 mg/dL | Plasma glucose C max4–8h (after lunch) LS mean difference vs placebo (95% CI) (1 mg OD, Day 7): −34.7 (−62.8, −6.53)* mg/dL | Plasma glucose C max12–16h (after dinner) (1 mg OD, Day 7): 242 ± 41.3 mg/dL | Plasma glucose C max12–16h (after dinner) LS mean difference vs placebo (95% CI) (1 mg OD, Day 7): −29.4 (−53.8, −5.06)* mg/dL
